Broadly, the pIC50 is the negative decadic logarithm of the IC50, by convention in mol/L. Read a low pIC50 as a high IC50. What is called inhibition is the share of the control response that was lost under treatment.

Structures are written as SMILES. pIC50: −log10 of the molar value. Calls of active or inactive are those of the source. The calls are words filed in the database; no cut-off is given here.

Chain of Proteasome Macropain subunit (Homo sapiens) (P49721 whole entry): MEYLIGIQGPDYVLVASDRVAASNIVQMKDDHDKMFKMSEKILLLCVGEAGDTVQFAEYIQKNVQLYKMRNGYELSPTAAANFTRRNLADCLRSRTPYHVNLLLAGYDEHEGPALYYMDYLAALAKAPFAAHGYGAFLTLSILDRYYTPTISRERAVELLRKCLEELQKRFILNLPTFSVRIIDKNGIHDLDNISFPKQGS

The first test has as its target T1, Proteasome Macropain subunit MB1 (Homo sapiens, UniProt P28074).
T1 sequence (P28074 whole entry): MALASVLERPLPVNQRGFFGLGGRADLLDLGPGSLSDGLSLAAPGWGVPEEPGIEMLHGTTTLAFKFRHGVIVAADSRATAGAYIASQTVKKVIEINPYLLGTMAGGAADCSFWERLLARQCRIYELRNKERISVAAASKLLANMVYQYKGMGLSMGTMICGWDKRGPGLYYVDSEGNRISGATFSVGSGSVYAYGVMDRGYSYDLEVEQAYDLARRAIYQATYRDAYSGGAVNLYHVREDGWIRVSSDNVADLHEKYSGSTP
Kind of test: Inhibition of human 20S constitutive proteasome beta-5 using Suc-LLVY-AMC as substrate incubated for 15 mins measured for 45 mins by fluorescence assay. The procedure, abridged: (§1)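 Human 20S cCP or iCP (0.3 nM) was exposed to compound (0.001-50 μM) for 15 min in pH 8 buffer of 20 mM Tris-HCl, 10% glycerol, 0.01% SDS, 2% DMSO. Suc-LLVY-AMC at 20 μM followed. Fluorescence (ex 360/em 460 nm) was read 45 min at 37 °C versus untreated enzyme.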
In turn, `C[C@H](NC(=O)[C@H](Cc1ccc(OCc2ccccc2)cc1)NC(=O)OC(C)(C)C)C(=O)N[C@@H](C[C@]1(O)C(=O)Nc2ccccc21)C(=O)NC(c1ccccc1)c1ccccc1` had a pIC50 of 5.76.
`C[C@@H](NC(=O)[C@H](Cc1ccc(OCc2ccccc2)cc1)NC(=O)OC(C)(C)C)C(=O)N[C@@H](C[C@]1(O)C(=O)Nc2ccccc21)C(=O)NCc1ccccc1`: the pIC50 was 5.04.

The target of a further test is T2, Proteasome subunit beta type-8 (Homo sapiens, UniProt P28062).
T2 sequence (P28062 whole entry): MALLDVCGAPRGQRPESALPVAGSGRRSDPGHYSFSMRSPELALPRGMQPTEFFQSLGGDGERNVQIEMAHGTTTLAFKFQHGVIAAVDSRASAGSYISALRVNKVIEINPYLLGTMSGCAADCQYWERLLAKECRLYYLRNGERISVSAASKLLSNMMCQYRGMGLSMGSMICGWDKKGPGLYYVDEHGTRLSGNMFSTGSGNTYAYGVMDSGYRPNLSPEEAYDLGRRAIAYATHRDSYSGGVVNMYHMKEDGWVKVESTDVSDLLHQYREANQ
Kind of test: Inhibition of human 20S immunoproteasome beta-5 using Suc-LLVY-AMC as substrate incubated for 15 mins measured for 45 mins by fluorescence assay. The essentials:
as §1
As for `C[C@H](NC(=O)[C@H](Cc1ccc(OCc2ccccc2)cc1)NC(=O)OC(C)(C)C)C(=O)N[C@@H](C[C@]1(O)C(=O)Nc2ccccc21)C(=O)NC(c1ccccc1)c1ccccc1`, the negative-log IC50 (pIC50) is 5.57.
For the compound `C[C@@H](NC(=O)[C@H](Cc1ccc(OCc2ccccc2)cc1)NC(=O)OC(C)(C)C)C(=O)N[C@@H](C[C@]1(O)C(=O)Nc2ccccc21)C(=O)NCc1ccccc1`, the pIC50 was 4.88.

A further test addresses T3, Proteasome Macropain subunit MB1 (Homo sapiens) (UniProt P28074).
T3 sequence (whole entry): T1 sequence (P28074 whole entry)
Kind of test: Inhibition of human 20S constitutive proteasome beta-5 at 50 uM using Suc-LLVY-AMC as substrate incubated for 15 mins measured for 45 mins by fluorescence assay relative to control. The procedure, abridged: as §1
Take `C[C@H](NC(=O)[C@H](Cc1ccc(OCc2ccccc2)cc1)NC(=O)OC(C)(C)C)C(=O)N[C@@H](C[C@]1(O)C(=O)Nc2ccccc21)C(=O)NC(c1ccccc1)c1ccccc1`: the inhibition is greater than 85%.
The same measure, in the same setting: as for `C[C@@H](NC(=O)[C@H](Cc1ccc(OCc2ccccc2)cc1)NC(=O)OC(C)(C)C)C(=O)N[C@@H](C[C@]1(O)C(=O)Nc2ccccc21)C(=O)NCc1ccccc1`, the figure is greater than 85%.

Another test concerns the target T4, Proteasome subunit beta type-8 (Homo sapiens) (UniProt P28062).
T4 sequence (whole entry): T2 sequence (P28062 whole entry)
Kind of test: Inhibition of human 20S immunoproteasome beta-5 at 50 uM using Suc-LLVY-AMC as substrate incubated for 15 mins measured for 45 mins by fluorescence assay relative to control. The essentials:
as §1
In turn, `C[C@H](NC(=O)[C@H](Cc1ccc(OCc2ccccc2)cc1)NC(=O)OC(C)(C)C)C(=O)N[C@@H](C[C@]1(O)C(=O)Nc2ccccc21)C(=O)NC(c1ccccc1)c1ccccc1` had an inhibition greater than 85%.
On the same count and under the same terms, under `C[C@@H](NC(=O)[C@H](Cc1ccc(OCc2ccccc2)cc1)NC(=O)OC(C)(C)C)C(=O)N[C@@H](C[C@]1(O)C(=O)Nc2ccccc21)C(=O)NCc1ccccc1` stands greater than 85%.

Another test concerns the target T5, Proteasome subunit beta type-9 (Homo sapiens, UniProt P28065).
T5 sequence (P28065 whole entry): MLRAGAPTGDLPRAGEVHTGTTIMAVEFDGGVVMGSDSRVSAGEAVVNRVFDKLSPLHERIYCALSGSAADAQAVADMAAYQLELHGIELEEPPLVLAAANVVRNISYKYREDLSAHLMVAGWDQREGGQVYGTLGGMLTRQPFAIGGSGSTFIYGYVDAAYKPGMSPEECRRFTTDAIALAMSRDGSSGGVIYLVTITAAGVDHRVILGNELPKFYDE
Kind of test: Inhibition of human 20S immunoproteasome beta-1 using Ac-PAL-AMC as substrate incubated for 15 mins measured for 45 mins by fluorescence assay. The essentials: (§2)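 Human 20S immunoproteasome (0.3 nM) was given 15 min with compound (0.001-50 μM) in pH 8 buffer of 20 mM Tris-HCl, 10% glycerol, 0.01% SDS, 2% DMSO. Ac-PAL-AMC at 50 μM was the substrate. Fluorescence (ex 360/em 460 nm) was followed 45 min at 37 °C relative to control.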
Compound `C[C@H](NC(=O)[C@H](Cc1ccc(OCc2ccccc2)cc1)NC(=O)OC(C)(C)C)C(=O)N[C@@H](C[C@]1(O)C(=O)Nc2ccccc21)C(=O)NC(c1ccccc1)c1ccccc1` showed a pIC50 of 5.40.
Same read-out and setting: under `C[C@@H](NC(=O)[C@H](Cc1ccc(OCc2ccccc2)cc1)NC(=O)OC(C)(C)C)C(=O)N[C@@H](C[C@]1(O)C(=O)Nc2ccccc21)C(=O)NCc1ccccc1` stands 4.90.

Another test deals with T6, Proteasome component C5 (Homo sapiens) (UniProt P20618).
T6 sequence (whole entry): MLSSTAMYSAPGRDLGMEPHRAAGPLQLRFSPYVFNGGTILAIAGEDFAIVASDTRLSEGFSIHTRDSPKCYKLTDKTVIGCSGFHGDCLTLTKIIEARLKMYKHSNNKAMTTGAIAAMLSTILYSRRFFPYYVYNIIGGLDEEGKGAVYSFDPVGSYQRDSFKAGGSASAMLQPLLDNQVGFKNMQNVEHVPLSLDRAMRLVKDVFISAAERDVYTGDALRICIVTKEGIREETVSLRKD
The experiment in a line: Inhibition of human 20S constitutive proteasome beta-1 at 50 uM using Z-LLE-betaNA as substrate incubated for 15 mins measured for 45 mins by fluorescence assay relative to control. The procedure, abridged: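 Human 20S constitutive proteasome, 0.3 nM, was preincubated 15 min with compound (0.001-50 μM) in pH 8 Tris-HCl 20 mM, 10% glycerol, 0.01% SDS, 2% DMSO. Z-LLE-βNA at 50 μM was added. βNA fluorescence (ex 340/em 404 nm) was monitored 45 min at 37 °C against an untreated control.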
Compound `C[C@H](NC(=O)[C@H](Cc1ccc(OCc2ccccc2)cc1)NC(=O)OC(C)(C)C)C(=O)N[C@@H](C[C@]1(O)C(=O)Nc2ccccc21)C(=O)NC(c1ccccc1)c1ccccc1` gave an inhibition greater than 85%.
Same read-out and setting: under `C[C@@H](NC(=O)[C@H](Cc1ccc(OCc2ccccc2)cc1)NC(=O)OC(C)(C)C)C(=O)N[C@@H](C[C@]1(O)C(=O)Nc2ccccc21)C(=O)NCc1ccccc1` stands greater than 85%.

In a further test the target is T7, Proteasome subunit beta type-9 (Homo sapiens) (UniProt P28065).
T7 sequence (whole entry): T5 sequence (P28065 whole entry)
Kind of test: Inhibition of human 20S immunoproteasome beta-1 at 50 uM using Ac-PAL-AMC as substrate incubated for 15 mins measured for 45 mins by fluorescence assay relative to control. The procedure, abridged: as §2
Take `C[C@H](NC(=O)[C@H](Cc1ccc(OCc2ccccc2)cc1)NC(=O)OC(C)(C)C)C(=O)N[C@@H](C[C@]1(O)C(=O)Nc2ccccc21)C(=O)NC(c1ccccc1)c1ccccc1`: the inhibition is greater than 85%.
`C[C@@H](NC(=O)[C@H](Cc1ccc(OCc2ccccc2)cc1)NC(=O)OC(C)(C)C)C(=O)N[C@@H](C[C@]1(O)C(=O)Nc2ccccc21)C(=O)NCc1ccccc1` gave an inhibition greater than 85%.

The target in another test is T8, Proteasome subunit beta type-10 (Homo sapiens, UniProt P40306).
T8 sequence (P40306 whole entry): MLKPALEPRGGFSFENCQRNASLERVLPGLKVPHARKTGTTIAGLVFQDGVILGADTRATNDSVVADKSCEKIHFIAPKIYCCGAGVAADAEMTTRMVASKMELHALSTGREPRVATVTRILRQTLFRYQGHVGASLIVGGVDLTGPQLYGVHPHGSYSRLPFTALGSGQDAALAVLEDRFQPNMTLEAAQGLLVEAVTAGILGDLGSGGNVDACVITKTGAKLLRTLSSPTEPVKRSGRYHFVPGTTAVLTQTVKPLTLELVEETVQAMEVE
The experiment in a line: Inhibition of human 20S immunoproteasome beta-2 using BocLRR-AMC as substrate incubated for 15 mins measured for 45 mins by fluorescence assay.
Consider `C[C@@H](NC(=O)[C@H](Cc1ccc(OCc2ccccc2)cc1)NC(=O)OC(C)(C)C)C(=O)N[C@@H](C[C@]1(O)C(=O)Nc2ccccc21)C(=O)NCc1ccccc1`, for which the pIC50 was 4.67.

Another test has as its target Proteasome Macropain subunit (Homo sapiens) (UniProt P49721). Kind of test: Inhibition of human 20S constitutive proteasome beta-2 at 50 uM using BocLRR-AMC as substrate incubated for 15 mins measured for 45 mins by fluorescence assay relative to control. The essentials:
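Purified human 20S proteasome (cCP or iCP), 0.3 nM, preincubated 15 min with compound (0.001-50 μM) in pH 8 buffer of 20 mM Tris-HCl, 10% glycerol, 0.005% Triton X-100, 2% DMSO. Then Boc-LRR-AMC at 50 μM was added. AMC fluorescence (ex 360/em 460 nm) was followed 45 min at 37 °C. Activity is relative to an untreated control.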
`C[C@H](NC(=O)[C@H](Cc1ccc(OCc2ccccc2)cc1)NC(=O)OC(C)(C)C)C(=O)N[C@@H](C[C@]1(O)C(=O)Nc2ccccc21)C(=O)NC(c1ccccc1)c1ccccc1` gave an inhibition of 30%.
In the case of `C[C@@H](NC(=O)[C@H](Cc1ccc(OCc2ccccc2)cc1)NC(=O)OC(C)(C)C)C(=O)N[C@@H](C[C@]1(O)C(=O)Nc2ccccc21)C(=O)NCc1ccccc1`, the inhibition is greater than 85%.

The next test has as its target T9, Proteasome subunit beta type-10 (Homo sapiens) (UniProt P40306).
T9 sequence (whole entry): T8 sequence (P40306 whole entry)
The experiment in a line: Inhibition of human 20S immunoproteasome beta-2 at 50 uM using BocLRR-AMC as substrate incubated for 15 mins measured for 45 mins by fluorescence assay relative to control.
Regarding `C[C@H](NC(=O)[C@H](Cc1ccc(OCc2ccccc2)cc1)NC(=O)OC(C)(C)C)C(=O)N[C@@H](C[C@]1(O)C(=O)Nc2ccccc21)C(=O)NC(c1ccccc1)c1ccccc1`, the inhibition entry was “inactive”.
On the same count and under the same terms, as for `C[C@@H](NC(=O)[C@H](Cc1ccc(OCc2ccccc2)cc1)NC(=O)OC(C)(C)C)C(=O)N[C@@H](C[C@]1(O)C(=O)Nc2ccccc21)C(=O)NCc1ccccc1`, the figure is greater than 85%.

The record behind these values is ChEMBL document CHEMBL4251654, “Structure-based design of human immuno- and constitutive proteasomes inhibitors” (Eur J Med Chem, 2018).
